Source: ChEMBL document CHEMBL4622983, “Structure-Activity Relationship Studies of α-Ketoamides as Inhibitors of the Phospholipase A and Acyltransferase Enzyme Family” (J Med Chem, 2020)
Active and inactive are the calls of the source. The rule behind the calls is not given here.

Columns and labels:
[1] = molecular target: Cytosolic phospholipase A2 gamma (Homo sapiens) (UniProt Q9UP65); test: Inhibition of human PLA2G4C expressed in HEK293T cell lysates at 10 uM preincubated for 30 mins followed by FP-TAMRA addition and measured after 20 mins by SDS-PAGE based competitive ABPP analysis; type: cell-free; settings: HEK-293T
Chain of Cytosolic phospholipase A2 gamma (Homo sapiens) (Q9UP65 whole entry): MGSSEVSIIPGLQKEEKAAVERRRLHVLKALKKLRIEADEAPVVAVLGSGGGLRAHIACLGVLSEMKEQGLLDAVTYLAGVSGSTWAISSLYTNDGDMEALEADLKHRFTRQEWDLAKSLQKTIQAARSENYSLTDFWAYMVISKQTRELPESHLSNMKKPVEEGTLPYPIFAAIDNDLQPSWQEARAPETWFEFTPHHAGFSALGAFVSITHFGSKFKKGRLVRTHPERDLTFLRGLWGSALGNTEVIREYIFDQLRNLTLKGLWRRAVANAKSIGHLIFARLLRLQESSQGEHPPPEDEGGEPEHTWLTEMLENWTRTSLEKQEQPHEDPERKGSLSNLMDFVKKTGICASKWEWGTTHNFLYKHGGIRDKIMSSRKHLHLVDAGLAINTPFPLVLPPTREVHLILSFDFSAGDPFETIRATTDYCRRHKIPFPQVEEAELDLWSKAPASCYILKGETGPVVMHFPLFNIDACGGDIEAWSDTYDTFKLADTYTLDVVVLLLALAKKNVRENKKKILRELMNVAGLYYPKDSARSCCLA
In short: (§1)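 hPLA2G4B, C or D-overexpressing membrane lysate (1 μg/μL) preincubated with inhibitor for 30 min at rt. FP-TAMRA 500 nM added for 20 min at rt. In-gel fluorescence after SDS-PAGE, normalized to Coomassie.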

[2] = molecular target: Cytosolic phospholipase A2 beta (Homo sapiens) (UniProt P0C869); test: Inhibition of human PLA2G4B expressed in HEK293T cell lysates at 10 uM preincubated for 30 mins followed by FP-TAMRA addition and measured after 20 mins by SDS-PAGE based competitive ABPP analysis; type: cell-free; settings: HEK-293T; in short: as §1
Chain of Cytosolic phospholipase A2 beta (Homo sapiens) (P0C869 whole entry): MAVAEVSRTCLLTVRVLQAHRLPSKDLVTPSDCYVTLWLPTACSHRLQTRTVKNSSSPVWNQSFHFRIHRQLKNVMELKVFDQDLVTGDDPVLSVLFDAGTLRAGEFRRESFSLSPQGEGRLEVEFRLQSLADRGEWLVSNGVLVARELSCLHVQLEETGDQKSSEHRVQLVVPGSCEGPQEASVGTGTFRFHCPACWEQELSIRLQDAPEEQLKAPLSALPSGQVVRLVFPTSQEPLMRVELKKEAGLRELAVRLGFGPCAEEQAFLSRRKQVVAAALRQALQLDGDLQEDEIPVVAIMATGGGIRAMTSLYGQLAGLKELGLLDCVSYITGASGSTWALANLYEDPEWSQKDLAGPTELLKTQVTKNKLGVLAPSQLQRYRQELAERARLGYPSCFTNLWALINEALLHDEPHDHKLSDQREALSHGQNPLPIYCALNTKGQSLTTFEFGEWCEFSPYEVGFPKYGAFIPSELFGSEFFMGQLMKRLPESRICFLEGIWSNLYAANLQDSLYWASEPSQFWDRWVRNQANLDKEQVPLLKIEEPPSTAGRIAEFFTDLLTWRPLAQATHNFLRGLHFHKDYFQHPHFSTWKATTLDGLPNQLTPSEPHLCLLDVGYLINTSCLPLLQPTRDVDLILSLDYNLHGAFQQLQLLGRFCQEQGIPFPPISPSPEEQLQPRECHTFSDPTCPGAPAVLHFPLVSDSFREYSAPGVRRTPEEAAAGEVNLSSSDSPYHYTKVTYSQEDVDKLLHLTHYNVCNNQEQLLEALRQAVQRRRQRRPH

[3] = molecular target: T1, Phospholipase A and acyltransferase 3 (Homo sapiens, UniProt P53816); test: Inhibition of full-length C-terminal FLAG-tagged human PLAAT3 expressed in HEK293T cell lysate preincubated for 30 mins followed by MB064 addition and measured after 20 mins by SDS-PAGE based ABPP analysis; type: cell-free, HEK-293T
T1 sequence (P53816 whole entry): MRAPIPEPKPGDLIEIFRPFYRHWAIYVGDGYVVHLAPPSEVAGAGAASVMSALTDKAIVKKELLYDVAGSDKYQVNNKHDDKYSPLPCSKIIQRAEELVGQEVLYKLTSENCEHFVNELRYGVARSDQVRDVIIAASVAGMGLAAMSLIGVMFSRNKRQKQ
In short: (§2)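 Dose–response competitive ABPP on cytosol only, from HEK293T overexpressing FLAG-tagged PLAAT. Inhibitor 30 min rt, then MB064 20 min rt. PLAAT2 0.25 μg/μL with 250 nM probe; PLAAT3 0.5 μg/μL with 250 nM; PLAAT4 and PLAAT5 1 μg/μL with 500 nM. Fluorescence normalized to Coomassie. IC50 from curves, reported as pIC50 ± SEM, n = 3.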

[4] = molecular target: T2, Phospholipase A and acyltransferase 2 (Homo sapiens) (UniProt Q9NWW9); test: Inhibition of full-length C-terminal FLAG-tagged human PLAAT2 expressed in human U2OS cells assessed as reduction in absolute N-linoleoylethanolamine level at 10 uM incubated for 4 hrs by LC-MS/MS analysis; type: cell-based
T2 sequence (whole entry): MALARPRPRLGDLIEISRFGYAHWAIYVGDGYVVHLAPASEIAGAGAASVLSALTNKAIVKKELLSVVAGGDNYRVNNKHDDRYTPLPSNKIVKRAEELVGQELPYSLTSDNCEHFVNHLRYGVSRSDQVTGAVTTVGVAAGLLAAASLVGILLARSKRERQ
In short: (§3)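 U2OS cells transfected with PLAAT2, PLAAT5 or empty vector (PEI, 1:5 plasmid/PEI). At 24 h, switched to serum-free medium with 10 μM compound (0.1% DMSO) or DMSO for 4 h at 37 °C. Pellets extracted with MTBE against deuterated internal standards. NAEs, 2-AG and free fatty acids quantified by LC–MS/MS, normalized to live cell count. Four biological replicates; one-way ANOVA.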

[5] = tested on: U2OS; test: Inhibition of serine hydrolase in human U2OS cell membrane fraction at 10 uM preincubated for 30 mins followed by MB064 addition and measured after 15 mins by SDS-PAGE based competitive ABPP analysis
In short: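 U2OS cytosol or membrane lysate at 2.5 μg/μL, pretreated with inhibitor or DMSO vehicle for 30 min at rt. Probe then added for 15 min at rt: MB064 at 2 μM or FP-TAMRA at 500 nM. Samples denatured in Laemmli buffer and resolved by SDS-PAGE. In-gel fluorescence scanned at Cy3/Cy5 settings and normalized to Coomassie staining.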

[6] = molecular target: Monoacylglycerol lipase ABHD6 (Mus musculus) (UniProt Q8R2Y0); test: Inhibition of mouse brain membrane ABHD6 assessed as enzyme remaining activity at 10 uM preincubated for 30 mins followed by MB064 or FP-TAMRA addition and measured after 15 mins by SDS-PAGE based ABPP analysis relative to control; type: cell membranes
Chain of Monoacylglycerol lipase ABHD6 (Mus musculus) (Q8R2Y0 whole entry): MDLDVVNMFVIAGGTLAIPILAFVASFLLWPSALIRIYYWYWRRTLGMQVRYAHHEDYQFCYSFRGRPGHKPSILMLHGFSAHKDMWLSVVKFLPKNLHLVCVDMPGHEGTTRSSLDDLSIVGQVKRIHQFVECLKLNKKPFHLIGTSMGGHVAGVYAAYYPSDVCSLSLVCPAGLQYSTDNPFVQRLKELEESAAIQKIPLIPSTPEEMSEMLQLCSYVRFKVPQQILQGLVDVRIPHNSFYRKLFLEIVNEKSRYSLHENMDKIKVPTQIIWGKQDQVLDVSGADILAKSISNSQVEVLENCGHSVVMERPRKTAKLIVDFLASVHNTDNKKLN
In short: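 Mouse brain membrane proteome (2 μg/μL) preincubated with 10 μM inhibitor for 30 min at rt. Then MB064 250 nM or FP-TAMRA 500 nM for 15 min at rt. Resolved on 10% SDS-PAGE, fluorescence normalized to Coomassie. Reported as % remaining activity ± SD, n = 3.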

[7] = tested on: U2OS; test: Downregulation of N-stearoylethanolamine level in human U2OS cells at 10 uM after 4 hrs by LC-MS/MS analysis; type: functional, cell-based; in short: as §3
[8] = tested on: U2OS; test: Inhibition of serine hydrolase in human U2OS cell membrane fraction at 10 uM preincubated for 30 mins followed by FP-TAMRA addition and measured after 15 mins by SDS-PAGE based competitive ABPP analysis
In short: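 U2OS membrane lysate (2.5 μg/μL) preincubated with inhibitor for 30 min at rt. FP-TAMRA 500 nM added for 15 min at rt. SDS-PAGE with in-gel fluorescence normalized to Coomassie.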

[9] = molecular target: T3, Phospholipase A and acyltransferase 4 (Homo sapiens, UniProt Q9UL19); test: Inhibition of full-length C-terminal FLAG-tagged human PLAAT4 expressed in HEK293T cell lysate preincubated for 30 mins followed by MB064 addition and measured after 20 mins by SDS-PAGE based ABPP analysis; type: cell-free, HEK-293T; in short: as §2
T3 sequence (Q9UL19 whole entry): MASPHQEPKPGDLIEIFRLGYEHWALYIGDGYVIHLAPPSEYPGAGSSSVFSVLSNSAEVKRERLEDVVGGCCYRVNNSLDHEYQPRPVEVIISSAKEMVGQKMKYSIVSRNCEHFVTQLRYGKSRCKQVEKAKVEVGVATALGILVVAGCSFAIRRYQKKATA

[10] = molecular target: Monoglyceride lipase (Homo sapiens) (UniProt Q99685); test: Inhibition of human MAGL expressed in HEK293 cells assessed as enzyme remaining activity at 10 uM measured by natural substrate-based fluorescence assay relative to control
Chain of Monoglyceride lipase (Homo sapiens) (Q99685 whole entry): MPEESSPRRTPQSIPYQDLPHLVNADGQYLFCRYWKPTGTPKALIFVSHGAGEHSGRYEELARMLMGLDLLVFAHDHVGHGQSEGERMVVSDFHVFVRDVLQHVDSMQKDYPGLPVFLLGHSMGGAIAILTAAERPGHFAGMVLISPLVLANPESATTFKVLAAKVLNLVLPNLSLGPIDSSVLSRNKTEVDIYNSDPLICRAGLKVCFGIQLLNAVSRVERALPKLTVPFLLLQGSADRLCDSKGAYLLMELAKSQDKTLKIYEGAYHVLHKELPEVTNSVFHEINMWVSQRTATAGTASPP

[11] = molecular target: T2, Phospholipase A and acyltransferase 2 (Homo sapiens); test: Inhibition of full-length C-terminal FLAG-tagged human PLAAT2 expressed in human U2OS cells assessed as reduction in absolute N-stearoylethanolamine level at 10 uM incubated for 4 hrs by LC-MS/MS analysis; type: cell-based; in short: as §3
[12] = molecular target: T4, Phospholipase A and acyltransferase 5 (Homo sapiens) (UniProt Q96KN8); test: Inhibition of full-length C-terminal FLAG-tagged human PLAAT5 expressed in human U2OS cells assessed as reduction in absolute N-palmitoleoylethanolamine level at 10 uM incubated for 4 hrs by LC-MS/MS analysis; type: cell-based; in short: as §3
T4 sequence (whole entry): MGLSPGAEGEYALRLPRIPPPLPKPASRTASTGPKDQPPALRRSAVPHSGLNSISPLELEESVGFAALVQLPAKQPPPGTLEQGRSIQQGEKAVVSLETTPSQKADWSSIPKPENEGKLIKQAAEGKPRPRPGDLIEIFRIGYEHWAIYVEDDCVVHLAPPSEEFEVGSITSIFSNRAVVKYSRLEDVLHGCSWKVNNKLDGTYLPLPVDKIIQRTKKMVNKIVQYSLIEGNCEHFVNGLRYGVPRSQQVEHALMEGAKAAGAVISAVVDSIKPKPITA

[13] = molecular target: T2, Phospholipase A and acyltransferase 2 (Homo sapiens); test: Inhibition of full-length C-terminal FLAG-tagged human PLAAT2 expressed in human U2OS cells assessed as reduction in absolute N-docosahexaenoylethanolamine level at 10 uM incubated for 4 hrs by LC-MS/MS analysis; type: cell-based; in short: as §3

inhibition [1]: inactive
inhibition [2]: inactive
IC50 [3]: 251 nM
inhibition [4]: Active
Activity [6]: 92%
IC50 [9]: 50.1 nM
Activity [10]: 105%
inhibition [11]: Active
inhibition [12]: Active
inhibition [13]: Active
Compound: O=C(CCCc1ccccc1)C(=O)NCCc1ccc(Oc2ccccc2)cc1
inhibition [5]: inactive
inhibition [7]: inactive
inhibition [8]: inactive
